Measurements published in ChEMBL document CHEMBL1148785, “Second generation tetrahydroquinoline-based protein farnesyltransferase inhibitors as antimalarials” (J Med Chem, 2007).

Columns and labels:
Plasmodium falciparum [1] = assay: Antimalarial activity against Plasmodium falciparum K1; assay type: functional; settings: read-out: ED50 (the source's name)
Summary of the method: (§1)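 Asynchronous culture in type A+ erythrocytes at 0.5% parasitemia and 0.5% hematocrit, grown in RPMI-1640 with 20% heat-inactivated human A+ plasma. Compound was serially diluted from a top final 5 µM, with DMSO vehicle as 100% growth. Plates ran 48 h at 37 °C under 5% CO2/5% O2/90% N2, then [3H]-hypoxanthine (0.3 µCi) for 24 h. Filter-harvested counts were corrected for the uninfected-RBC background. ED50 by linear regression; duplicates averaged.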

Plasmodium falciparum [2] = assay: Inhibition of Plasmodium falciparum protein farnesyltransferase at 50 nM by scintillation proximity assay
[3] = Inhibition of Plasmodium falciparum protein farnesyltransferase by scintillation proximity assay
Plasmodium falciparum [4] = assay: Inhibition of Plasmodium falciparum protein farnesyltransferase at 0.5 nM by scintillation proximity assay
Plasmodium falciparum [5] = assay: Antimalarial activity against Plasmodium falciparum 3D7; assay type: functional; settings: read-out: ED50 (the source's name); summary of the method: as §1
Plasmodium falciparum [6] = assay: Inhibition of Plasmodium falciparum protein farnesyltransferase at 5 nM by scintillation proximity assay
[7] = biological target: Protein farnesyltransferase (Rattus norvegicus); assay: Inhibition of protein farnesyltransferase

Row | EC50 (Plasmodium falciparum [1]; Plasmodium falciparum, K1) | inhibition (Plasmodium falciparum [2]) | IC50 [3] | inhibition (Plasmodium falciparum [4]) | EC50 (Plasmodium falciparum [5]; Plasmodium falciparum, 3D7) | inhibition (Plasmodium falciparum [6]) | IC50 [7] | Structure (SMILES) | EC50 (Plasmodium falciparum [1]) | EC50 (Plasmodium falciparum [5])
1 | 50 nM | 99% | 0.9 nM | 93% | 62 nM | 45% | – | Cn1cncc1CN1CC(N(CC2CCN(S(C)(=O)=O)CC2)S(=O)(=O)c2ccccn2)Cc2cc(C#N)ccc21 (stereo unspecified) | – | –
2 | 55 nM | 98% | 2 nM | 77% | 43 nM | 30% | – | Cn1cncc1CN1CC(N(CC2CCN(C(=O)CC(F)(F)F)CC2)S(=O)(=O)c2ccccn2)Cc2cc(C#N)ccc21 (stereo unspecified) | – | –
3 | 1700 nM | 26% | 900 nM | 7% | 460 nM | 0% | – | Cn1cncc1CN1CC(N(CC2CCN(C(=O)c3ccc(Cl)cc3)CC2)S(=O)(=O)c2ccccn2)Cc2cc(C#N)ccc21 (stereo unspecified) | – | –
4 | 95 nM | 94% | 2.4 nM | 65% | 37 nM | 29% | – | CC(=O)N1CCC(CN(C2Cc3cc(C#N)ccc3N(Cc3cncn3C)C2)S(=O)(=O)c2ccccn2)CC1 (stereo unspecified) | – | –
5 | > 5000 nM | – | > 50 nM | – | > 5000 nM | – | – | Cc1cc(C(=O)N(CC(=O)OC(C)(C)C)C2Cc3cc(C#N)ccc3N(Cc3cncn3C)C2)no1 (stereo unspecified) | – | –
6 | 100 nM | 100% | – | 4% | 51 nM | 93% | 3.8 nM | Cn1cncc1CN1CC(N(Cc2ccccn2)S(=O)(=O)c2ccccn2)Cc2cc(C#N)ccc21 (stereo unspecified) | – | –
7 | 3000 nM | 53% | – | – | 3000 nM | 4% | 10 nM | Cn1cncc1CN1CC(N(Cc2cc3nsnc3cc2Cl)S(=O)(=O)c2ccccn2)Cc2cc(C#N)ccc21 (stereo unspecified) | – | –
8 | 130 nM | – | 0.9 nM | – | 250 nM | – | – | Cn1cnc(S(=O)(=O)N(CCCCC(=O)NCCN)C2Cc3cc(C#N)ccc3N(Cc3cncn3C)C2)c1 (stereo unspecified) | – | –
9 | 3100 nM | 80% | 8 nM | 2% | 750 nM | 27% | 5 nM | Cn1cncc1CN1CC(N(CC(=O)NC(C)(C)C)S(=O)(=O)c2nccn2C)Cc2cc(C#N)ccc21 (stereo unspecified) | – | –
10 | > 5000 nM | 65% | – | 0% | > 5000 nM | 6% | 105 nM | Cn1cnc(S(=O)(=O)N(CC2CCNCC2)C2Cc3cc(C#N)ccc3N(Cc3cncn3C)C2)c1 (stereo unspecified) | – | –
11 | – | 55% | – | – | – | 13% | 440 nM | Cn1cncc1CN1CC(N(Cc2ccc3ccccc3c2Br)S(=O)(=O)c2ccccn2)Cc2cc(C#N)ccc21 (stereo unspecified) | – | –
12 | > 5000 nM | – | > 50 nM | – | > 5000 nM | – | – | Cn1cnc(C(=O)N(CC(=O)OC(C)(C)C)C2Cc3cc(C#N)ccc3N(Cc3cncn3C)C2)c1 (stereo unspecified) | – | –
13 | 13 nM | 98% | 0.6 nM | 91% | 18 nM | 24% | – | CC(C)C(=O)N1CCC(CN(C2Cc3cc(C#N)ccc3N(Cc3cncn3C)C2)S(=O)(=O)c2ccccn2)CC1 (stereo unspecified) | – | –
14 | 2 nM | 99% | 0.4 nM | – | 12 nM | – | – | Cn1cnc(S(=O)(=O)N(Cc2ccsc2)C2Cc3cc(C#N)ccc3N(Cc3cncn3C)C2)c1 (stereo unspecified) | – | –
15 | 56 nM | 100% | – | 42% | 45 nM | 93% | 3 nM | Cc1onc(-c2ccccc2)c1CN(C1Cc2cc(C#N)ccc2N(Cc2cncn2C)C1)S(=O)(=O)c1ccccn1 (stereo unspecified) | – | –
16 | 10 nM | 100% | 0.75 nM | 94% | 11.5 nM | 39% | – | Cn1cncc1CN1CC(N(CC2CCN(C(=O)C3CC3)CC2)S(=O)(=O)c2ccccn2)Cc2cc(C#N)ccc21 (stereo unspecified) | – | –
17 | 50 nM | 99% | – | 25% | 75 nM | 92% | 7.5 nM | COCCCN(C1Cc2cc(C#N)ccc2N(Cc2cncn2C)C1)S(=O)(=O)c1cn(C)cn1 (stereo unspecified) | – | –
18 | > 5000 nM | – | > 50 nM | – | > 5000 nM | – | – | Cn1cncc1CN1CC(N(CC(=O)OC(C)(C)C)C(=O)c2ccccc2)Cc2cc(C#N)ccc21 (stereo unspecified) | – | –
19 | 300 nM | 93% | – | 9% | 200 nM | 62% | – | Cn1cnc(S(=O)(=O)N(CCN2CCCCC2)C2Cc3cc(C#N)ccc3N(Cc3cncn3C)C2)c1 (stereo unspecified) | – | –
20 | 98 nM | 85% | – | 12% | 175 nM | 31% | – | Cn1cncc1CN1CC(N(Cc2cccc3nsnc23)S(=O)(=O)c2ccccn2)Cc2cc(C#N)ccc21 (stereo unspecified) | – | –
21 | > 5000 nM | 66% | – | 0% | > 5000 nM | 19% | 4.8 nM | Cn1cnc(S(=O)(=O)N(Cc2ccc(C(=O)O)cc2)C2Cc3cc(C#N)ccc3N(Cc3cncn3C)C2)c1 (stereo unspecified) | – | –
22 | 270 nM | 98% | – | 27% | 320 nM | 78% | – | CN(CCCCN(C1Cc2cc(C#N)ccc2N(Cc2cncn2C)C1)S(=O)(=O)c1ccccn1)C(=O)OC(C)(C)C (stereo unspecified) | – | –
23 | 73 nM | 98% | – | 31% | 150 nM | 87% | – | Cn1cnc(S(=O)(=O)N(CCCCCC(N)=O)C2Cc3cc(C#N)ccc3N(Cc3cncn3C)C2)c1 (stereo unspecified) | – | –

The next lines start with the molecule.

Row | Structure (SMILES) | EC50 (Plasmodium falciparum [1]; Plasmodium falciparum, K1) | inhibition (Plasmodium falciparum [2]) | IC50 [3] | inhibition (Plasmodium falciparum [4]) | EC50 (Plasmodium falciparum [5]; Plasmodium falciparum, 3D7) | inhibition (Plasmodium falciparum [6]) | IC50 [7] | EC50 (Plasmodium falciparum [1]) | EC50 (Plasmodium falciparum [5])
24 | CCCC(=O)N1CCC(CN(C2Cc3cc(C#N)ccc3N(Cc3cncn3C)C2)S(=O)(=O)c2ccccn2)CC1 (stereo unspecified) | 690 nM | 95% | 3 nM | 63% | 80 nM | 12% | 6.5 nM | – | –
25 | CCNC(=O)N1CCC(CN(C2Cc3cc(C#N)ccc3N(Cc3cncn3C)C2)S(=O)(=O)c2ccccn2)CC1 (stereo unspecified) | 65 nM | 98% | 0.65 nM | 95% | 67 nM | 60% | – | – | –
26 | Cc1ccccc1CN(C1Cc2cc(C#N)ccc2N(Cc2cncn2C)C1)S(=O)(=O)c1cn(C)cn1 (stereo unspecified) | 20 nM | 100% | – | 34% | 55 nM | 95% | 3.4 nM | – | –
27 | Cn1cnc(S(=O)(=O)N(Cc2ccc3ccccc3c2Br)C2Cc3cc(C#N)ccc3N(Cc3cncn3C)C2)c1 (stereo unspecified) | 4500 nM | 69% | – | 0% | 3000 nM | 9% | 1000 nM | – | –
28 | Cn1cncc1CN1CC(N(CC2CCN(C(=O)OC(C)(C)C)CC2)S(=O)(=O)c2ccccn2)Cc2cc(C#N)ccc21 (stereo unspecified) | 180 nM | 100% | – | 19% | – | 89% | 7 nM | – | –
29 | Cn1cncc1CN1CC(N(CCn2cccc2)S(=O)(=O)c2ccccn2)Cc2cc(C#N)ccc21 (stereo unspecified) | 10 nM | 99% | – | 74% | 17 nM | 96% | 1.7 nM | – | –
30 | COC(=O)N1CCC(CN(C2Cc3cc(C#N)ccc3N(Cc3cncn3C)C2)S(=O)(=O)c2ccccn2)CC1 (stereo unspecified) [listing 1 of 3 here] | – | – | 0.58 nM | – | – | – | – | 15 nM | 16 nM
31 | Cn1cncc1CN1CC(N(CC(=O)NC(C)(C)C)S(=O)(=O)c2ccc(F)cc2)Cc2cc(C#N)ccc21 (stereo unspecified) | 5000 nM | 71% | 42 nM | 30% | > 5000 nM | 33% | – | – | –
32 | Cn1cncc1CN1CC(N(CC(=O)NC(C)(C)C)S(=O)(=O)c2c[nH]cn2)Cc2cc(C#N)ccc21 (stereo unspecified) | > 5000 nM | 15% | 800 nM | 10% | > 5000 nM | 14% | – | – | –
33 | COC(=O)N1CCC(CN(C2Cc3cc(C#N)ccc3N(Cc3cncn3C)C2)S(=O)(=O)c2ccccn2)CC1 (stereo unspecified) [listing 2 of 3 here] | – | – | 0.29 nM | – | – | – | – | 13 nM | 11 nM
34 | CCC(=O)N1CCC(CN(C2Cc3cc(C#N)ccc3N(Cc3cncn3C)C2)S(=O)(=O)c2ccccn2)CC1 (stereo unspecified) | 25 nM | 99% | 0.8 nM | 82% | 16 nM | 20% | – | – | –
35 | Cn1cnc(CN2CC(N(CCn3cccc3)S(=O)(=O)c3cn(C)cn3)Cc3cc(-c4ccccc4)ccc32)c1 (stereo unspecified) | 150 nM | 90% | – | 0% | 460 nM | 38% | – | – | –
36 | Cn1cncc1CN1CC(N(CC2CCN(C(=O)C(C)(C)C)CC2)S(=O)(=O)c2ccccn2)Cc2cc(C#N)ccc21 (stereo unspecified) | 75 nM | 99% | 1.2 nM | 76% | 48 nM | 17% | – | – | –
37 | Cn1cc(S(=O)(=O)N(Cc2ccc(S(C)(=O)=O)cc2)C2Cc3cc(C#N)ccc3N(Cc3cncn3C)C2)cn1 (stereo unspecified) | 60 nM | 97% | – | 36% | 75 nM | 88% | – | – | –
38 | Cn1cnc(CN2CC(NS(=O)(=O)c3ccccn3)Cc3cc(-c4ccccc4)ccc32)c1 (stereo unspecified) | > 5000 nM | 19% | – | 11% | > 5000 nM | 14% | – | – | –
39 | Cn1cncc1CN1CC(N(CCCCNC(=O)OC(C)(C)C)S(=O)(=O)c2ccccn2)Cc2cc(C#N)ccc21 (stereo unspecified) | 375 nM | 97% | – | 24% | 250 nM | 80% | – | – | –
40 | COC(=O)N1CCC(CN(C2Cc3cc(C#N)ccc3N(Cc3cncn3C)C2)S(=O)(=O)c2ccccn2)CC1 (stereo unspecified) [listing 3 of 3 here] | – | – | 2.7 nM | – | – | – | – | 75 nM | 95 nM
41 | Cn1cnc(S(=O)(=O)N(CCc2ccccc2)C2Cc3cc(C#N)ccc3N(Cc3cncn3C)C2)c1 (stereo unspecified) | 10 nM | 97% | – | 82% | 9 nM | 96% | – | – | –
